The subject of assay [1] is Radical scavenging activity. The experiment in a line: Antioxidant potency assessed chemically. The class given is functional. The procedure, abridged:
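TEAC determined by the Rice-Evans and Miller method, using 0.3 mM trolox solution with data normalized to 1.0 mM trolox.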

Assay [2] concerns Jurkat. As to the kind of experiment: Activity against hydrogen peroxide induced DNA damage in Jurkat T cells. It counts as functional, cell-based, Homo sapiens. An outline of the steps:
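Jurkat T cells (1.5 × 10⁵ per well, RPMI 1640 with 10% FCS) were preincubated 1 h at 37 °C, given compound 30 min before glucose oxidase (60 ng, about 11.8 µM H₂O₂/min), and exposed 10 min. Alkaline comet assay followed: lysis, unwinding at pH >13 for 40 min, electrophoresis at 1 V/cm for 30 min, Hoechst 33342 staining, visual scoring of 100 nucleoids. IC50 is the concentration halving strand breakage.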

The subject of assay [3] is HT-22. As to the kind of experiment: Inhibition of glutamate-induced oxytosis of mouse hippocampal HT22 cells. The class given is functional, cell-based. An outline of the steps:
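HT22 cells were plated at 4000 per well in phenol-red-free DMEM-HEPES with dextran-charcoal-treated FBS for 24 h. Serial compound dilutions were added with or without 5 mM glutamate for 24 h at 37 °C, and viability was read by MTT formazan conversion. EC50 is the concentration giving glutamate-exposed viability 50% of non-exposed cells; 3-7 independent experiments, mean ± SEM.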

[4] abbreviates: Homo sapiens, Jurkat, read-out: IC50.

Experimental findings from ChEMBL document CHEMBL1147741, “Chroman/catechol hybrids: synthesis and evaluation of their activity against oxidative stress induced cellular damage” (J Med Chem, 2006) are described below.

In turn, `Cc1c(C)c2c(c(CCc3ccc(O)c(O)c3)c1O)CCC(C)(C)O2` gave an Activity in assay [1] of 3.74 µM. Besides, the IC50 in assay [2] (setting [4]) came to 5 µM. Moreover, a half-maximal effect in assay [3] (EC50) was put at 930 nM.
As for `COc1ccc(CCc2c3c(c(C)c(C)c2OC)OC(C)(C)CC3)cc1OC`, the Activity in assay [1] worked out at 0.05 µM. In addition, in assay [2] (jurkat), the IC50 entry is listed as “Not Active”. In assay [3], the response was half-maximal at 4590 nM (EC50).
In assay [1], `COc1c(C)c(C)c2c(c1NC(=O)/C=C/c1ccc(O)c(O)c1)CCC(C)(C)O2` returned an Activity of 6.53 µM. Also, the IC50 in assay [2] (setting [4]) was found to be 20 µM. The molecule also yielded an EC50 in assay [3] of over 10000 nM.
In assay [3], `COc1ccc(/C=C/c2c3c(c(C)c(C)c2OC)OC(C)(C)CC3)cc1OC` returned an EC50 of over 10000 nM.
In the case of `COc1ccc(/C=C/C(=O)N2CCN(C(=O)C3(C)CCc4c(C)c(O)c(C)c(C)c4O3)CC2)cc1OC` (stereo unspecified), the Activity in assay [1] came out at 1.26 µM. Moreover, the IC50 result in assay [2] (jurkat) is given as “Not Active”. In assay [3], this molecule gave an EC50 of 650 nM.
As for `Cc1c(C)c2c(c(C)c1O)CCC(C)(C(=O)NCCNCCNC(=O)/C=C/c1ccc(O)c(O)c1)O2` (stereo unspecified), the Activity in assay [1] amounted to 6.33 µM. In addition, the IC50 in assay [2] (setting [4]) is 50 µM. In assay [3], the EC50 is over 10000 nM.
As to `Cc1c(C)c2c(c(NC(=O)/C=C/c3ccc(O)c(O)c3)c1O)CCC(C)(C)O2`, the Activity in assay [1] stood at 4.28 µM. Moreover, the IC50 in assay [2] (setting [4]) is 5 µM. This molecule displayed an EC50 in assay [3] of 1230 nM.
Taken in the same sequence, the figures for `COc1c(C)c(C)c2c(c1C)CCC(C)(C(=O)N1CCN(C(=O)/C=C/c3ccc(O)c(O)c3)CC1)O2` (stereo unspecified) were 6.12 µM, 50 µM and 2110 nM.
Taken in the same sequence, the figures for `Cc1c(C)c2c(c(C)c1O)CCC(C)(C(=O)NCCNC(=O)/C=C/c1ccc(O)c(O)c1)O2` (stereo unspecified) were 6.5 µM, 75 µM and 7360 nM.
Taken in the same sequence, the figures for `O=c1c(O)c(-c2ccc(O)c(O)c2)oc2cc(O)cc(O)c12` [QUERCETIN] were 4.3 µM, 5 µM and 2980 nM.
Molecule `O=C(O)/C=C/c1ccc(O)c(O)c1` [CAFFEIC ACID] came in with an Activity in assay [1] of 1.2 µM. Moreover, in assay [2] (jurkat), the IC50 entry was “Not Active”.
`COc1ccc(C#Cc2c(O)c(C)c(C)c3c2CCC(C)(C)O3)cc1OC` returned an EC50 in assay [3] of over 10000 nM.
In assay [1], `COc1c(C)c(C)c2c(c1CNC(=O)/C=C/c1ccc(O)c(O)c1)CCC(C)(C)O2` registered an Activity of 3.8 µM. Besides, the IC50 in assay [2] (setting [4]) was 1 µM. The response in assay [3] was half-maximal at 2150 nM (EC50).
`Cc1c(C)c2c(c3c1OC(c1ccc(O)c(O)c1)C3)CCC(C)(C)O2` (stereo unspecified) registered an Activity in assay [1] of 5.9 µM. The IC50 in assay [2] (setting [4]) worked out at 10 µM. In addition, the EC50 in assay [3] was found to be 1000 nM.
Taken in the same sequence, the figures for `Cc1c(C)c2c(c(C)c1O)CCC(C)(C(=O)N1CCN(C(=O)/C=C/c3ccc(O)c(O)c3)CC1)O2` (stereo unspecified) were 6.55 µM, 50 µM and 1480 nM.
In assay [1], `Cc1c(C)c2c(c(C)c1O)CCC(C)(C(=O)O)O2` (stereo unspecified) [TROLOX] gave an Activity of 1 µM. Moreover, in assay [2] (jurkat), the IC50 entry is reported as “Not Active”.
As for `Cc1c(C)c2c(c(C)c1O)CCC(C)(CNC(=O)/C=C/c1ccc(O)c(O)c1)O2` (stereo unspecified), the Activity in assay [1] amounted to 6.53 µM. For the same molecule, the IC50 in assay [2] (setting [4]) stood at 25 µM. This molecule returned an EC50 in assay [3] of 1140 nM.
`Cc1c(C)c2c(c(C)c1O)CCC(C)(C(=O)NCCN1CCN(C(=O)/C=C/c3ccc(O)c(O)c3)CC1)O2` (stereo unspecified) gave an Activity in assay [1] of 6.24 µM. In assay [2] (setting [4]), the IC50 was 20 µM. For the same molecule, the concentration giving a half-maximal response (EC50) in assay [3] is 6350 nM.
Taken in the same sequence, the figures for `COc1c(C)c(C)c2c(c1CCc1ccc(O)c(O)c1)CCC(C)(C)O2` were 1.6 µM, 10 µM and 1170 nM.

One may read the IC50 as the point on the concentration scale where inhibition reaches its midpoint. One may read the EC50 as the concentration needed to bring the measured effect to its halfway point. Low values mean an effect from little substance, high ones a need for much substance.
